From PubChem
Most compounds without a hit are left out; they make up all but 4.3% or so of the library.
TAAR1 ag = human TAAR1 agonists, primary screen, Fluo-8 calcium fluorescence, CHO RD-HGA16 cells. vehicle wells 0%, saturating PEA agonist 100%. AID 624467, 2012. Trace amine-associated receptor 1 (Homo sapiens), Q96RJ0. activation, % at 3 µM. 360,000 tested, 0.99% active;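 active means activation above the mean activation of all test compounds in the run plus 3 SD, cut at about 38% in these data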
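Test system: RD-HGA16 (CHO) cells co-expressing Gα16 and hTAAR1; dosing: one-point dosing at 3 µM (nominal); timing: 17-24 h seeding, 75 min 37 °C dye, 30 min RT; signal: kinetic Fluo-8 calcium fluorescence; read-out basis: % activation relative to PEA EC100 response; controls: DMSO and PEA EC100; replicates: n 1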
OX1R antag-1 = antagonists of human orexin 1 receptor (OX1R) | Orexin/Hypocretin receptor type 1 (Homo sapiens), O43613 | OX1R-expressing cells, FRET antagonist read-out | inhibition, % at 6.6 µM | 330,000 tested, 1.8% active | AID 485270, 2010; in the data active means inhibition mostly above about 38%, no sharp cut-off; inactive means mostly below about 40%;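 further: 0% = agonist challenge alone and 100% = reference antagonist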
GalR3 antag = GalR3 antagonists in HEK293 cells, primary screen, cell-based, fluorescence readout. HEK293 GalR3-CNG cAMP membrane potential fluorescence; galR3 body fused to GalR1 C-terminus. inhibition, % at 3 µM. 360,000 tested, 0.44% active;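 active means inhibition above the screen-wide average plus 3 SD, cut at about 13% in these data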;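 further: forskolin and galanin both at EC90 stimulate the cells; cAMP rise reported by CNG channel membrane potential dye signal; 0% = forskolin plus galanin with DMSO and 100% = forskolin alone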
Target sequence (O60755 1-299 limits assumed): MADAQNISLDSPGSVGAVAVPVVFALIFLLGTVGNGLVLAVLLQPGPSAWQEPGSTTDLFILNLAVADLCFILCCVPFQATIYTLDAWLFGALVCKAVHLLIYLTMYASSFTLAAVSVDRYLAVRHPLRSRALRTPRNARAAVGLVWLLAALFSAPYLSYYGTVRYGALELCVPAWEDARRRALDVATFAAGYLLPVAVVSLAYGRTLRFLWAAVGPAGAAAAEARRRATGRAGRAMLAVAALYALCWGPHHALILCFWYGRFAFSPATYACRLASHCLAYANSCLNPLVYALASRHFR
CHO parental Ca = ATP-evoked calcium signal inhibitors, parental CHO, primary screen, counter-screen for OX1R antagonist project, cell-based, fluorescence, Fluo-8 calcium dye | parental CHO-K1, ATP-induced calcium, Fluo-8 fluorescence | 330,000 tested, 0.63% active | inhibition, % at 5.6 µM;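 active means inhibition above that plate's mean sample inhibition plus 3 SD, cut at about 26% in these data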;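 further: 0% = ATP-challenged DMSO wells and 100% = DMSO wells without ATP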
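Assay system – parental CHO cells · Reagent – ATP stimulus · Detection – intracellular calcium via Fluo-8 no-wash fluorescent dye · Evaluation – percent inhibition of ATP-evoked calcium rise, normalized to controls · Controls – ATP wells versus no-ATP DMSO wells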
OX1R antag-2 = OX1R (HCRTR1) antagonists, primary screen, fluorescence, CHO/OX1R cells, Fluo-8 calcium, orexin A. inhibition, % at 5 µM. 330,000 tested, 0.43% active. Fluo-8 calcium fluorescence. Orexin/Hypocretin receptor type 1 (Homo sapiens), O43613;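 active means inhibition above its plate's threshold, mean inhibition of all tested compounds on the plate plus 3 SD, cut at about 37% in these data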;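 further: 0% = orexin A challenge wells and 100% = SB-334867-A antagonist wells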
TAAR1 antagonist = human TAAR1 antagonists, primary screen, Fluo-8 calcium fluorescence, CHO RD-HGA16 cells; inhibition, % at 3 µM; 360,000 tested, 1.5% active; AID 624466, 2012; antagonist;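 active means inhibition above a per-plate cutoff, the mean inhibition of test compounds on that plate plus 3 SD, cut at about 49% in these data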;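 further: 0% = DMSO plus EC80 beta-PEA response and 100% = DMSO alone without agonist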
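Test system: hTAAR1-expressing CHO RD-HGA16 cells, Gα16-coupled; Probe or stimulus: EC80 β-phenethylamine stimulus; Compound dosing: single nominal final test compound concentration of 3 µM; Timing: 140 s kinetic read after compound, 140 s after agonist; Signal: Fluo-8 calcium-sensitive fluorescence; Measure: % inhibition of agonist calcium response; Controls: DMSO and EC80 PEA controls.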
TAAR1 ag confirm = human TAAR1 agonists, retest of hits, confirmation, Fluo-8 calcium fluorescence, CHO RD-HGA16 cells | shares compounds with TAAR1 ag | scaled: DMSO 0%, maximal phenethylamine 100% | activation, % at 3 µM | 2,400 tested, 82% active | AID 651783, 2012;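 active means activation above a cutoff set at the run's mean compound activation plus 3 SD, cut at about 39% in these data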
Ga16 ag counter = nonselective calcium mobilization agonists, CHO-Ga16 cells, counter-screen for hTAAR1 agonist project, cell-based, fluorescence, CHO-Ga16 parental line. activation, % at 3 µM. shares compounds with TAAR1 ag. Fluo-8 calcium fluorescence; normalized to maximal ATP response, DMSO zero. 2,400 tested, 50% active;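 active means activation above the run cutoff, the mean activation over all tested wells plus 3 SD, cut at about 12% in these data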;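 further: 0% = DMSO wells and 100% = maximal ATP response on the peak over basal ratio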
TAAR1 desensitize = TAAR1 desensitization by agonist hits, confirmation, counter-screen for TAAR1 agonist project, cell-based, fluorescence, tachyphylaxis. shares compounds with TAAR1 ag. 2,400 tested, 46% active. AID 651951, 2012. CHO RD-HGA16 hTAAR1, Fluo-8 calcium, beta-PEA response inhibition. inhibition, % at 3 µM;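 active means inhibition above the run cutoff, the mean inhibition of all test compounds plus 3 SD, cut at about 49% in these data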;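 further: beta-PEA stimulus applied at its EC80; loss of beta-PEA calcium signal after compound pretreatment read as receptor desensitization; 0% = DMSO with beta-PEA at EC80 and 100% = DMSO alone without agonist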
Ga16 nonsel ant = inhibition of ATP-evoked calcium response in CHO-Ga16 cells, counter-screen for TAAR1 agonist project, cell-based, fluorescence. inhibition, % at 3 µM. CHO-Ga16 ATP-induced calcium, Fluo-8 fluorescence. shares compounds with TAAR1 ag. 2,400 tested, 39% active;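 active means inhibition above the plate's mean compound inhibition plus 3 SD, computed per plate, cut at about 22% in these data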;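 further: 0% = EC80 ATP with DMSO and 100% = DMSO wells without ATP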
* = called active by the depositor; . = no result shown; ! = not confirmed by another sample.

SMILES | TAAR1 ag | OX1R antag-1 | GalR3 antag | CHO parental Ca | OX1R antag-2 | TAAR1 antagonist | TAAR1 ag confirm | Ga16 ag counter | TAAR1 desensitize | Ga16 nonsel ant
N#Cc1c(N2CCNCC2)nc(-c2ccco2)c2c1CCCC2 | 80* | 5 | -1 | -19 | -42 | 48 | 96* | 16* | 90* | 15
CCCCCCCSc1cc(OC)c(CCNC)cc1OC | 67* | 2 | -8 | 18 | 17 | 35 | 52* | 21* | 44 | 24*
CCCCn1c(O)c(C(C)=NCCc2ccccc2)c(=O)[nH]c1=O | 73* | 18 | 1 | -10 | -24 | 34 | 44* | 4 | 11 | 11
Cc1cccc(N2C(=O)/C(=C/N3CCN(C(=O)c4ccco4)CC3)C(=O)NC2=S)c1 | 49* | -3 | 6 | -9 | -18 | -14 | 61* | 0 | 4 | 5
COc1ccc(-c2ccc3c(c2)CN(C(=O)CCc2ccccc2)Cc2cnnn2-3)cc1 | 18 | . | -8 | . | . | 31 | . | . | . | .
O=C(N/N=C/c1c(O)n(CCc2ccccc2)c(=O)[nH]c1=O)c1ccncc1 | 5 | 14 | 5 | -7 | -7 | -23 | . | . | . | .
CN1CCN(c2ccc([N+](=O)[O-])c(N3CCCCC3)c2)CC1 | 3 | 24 | -9 | 2 | -9 | -6 | . | . | . | .
CCN(CC)c1ccc(/C=C/[N+](=O)[O-])cc1 | 227* | 48 | -6 | 51* | 53* | 90* | 51* | 58* | 51* | 59*
CC(N)Cc1ccc(O)cc1 (stereo not drawn) | 96* | . | 0 | . | . | 54*! | 94* | 3 | 84* | 5
COc1cccc(C(c2nnnn2-c2c(C)cccc2C)N2CCC(n3c(=O)[nH]c4ccccc43)CC2)c1OC (stereo not drawn) | 1 | . | 0 | . | . | 31 | . | . | . | .
CC1CN(CC(=O)c2ccccc2Cl)CC(C)O1 (stereo not drawn) | 85* | 6 | -11 | -3 | -33 | 54* | 106* | 3 | 44 | -10
Cc1ccc2[nH]c(C)c(CCNCc3ccco3)c2c1 | 4 | 5 | -10 | -21 | -15 | -11 | . | . | . | .
CCCCCSc1cc(OC)c(CCNC)cc1OC | 37 | 12 | -11 | -8 | -7 | -10 | . | . | . | .
CCOC(=O)C(O)(c1ccc(NC(=S)NC(=O)c2ccc(Cl)cc2Cl)cc1)C(F)(F)F (stereo not drawn) | 78* | 19 | -11 | 57* | 71* | 79* | 74* | 45* | 93* | 73*
O=C(NN=Cc1ccc(N(CCCl)CCCl)cc1)c1cc(=O)[nH]c(=O)[nH]1 | 1 | . | 3 | . | . | -28 | . | . | . | .
Cc1ccc(-n2c(C)nc3ccccc3c2=O)cc1C | 15 | 13 | -5 | -2 | -9 | -5 | . | . | . | .
c1cc2c(cc1-c1ccc3c(c1)OCO3)CNCc1cnnn1-2 | 4 | . | -8 | . | . | -9 | . | . | . | .
C[CH2][Hg][S]c1ccccc1C(=O)O | 120* | 3 | -7 | 73* | 89* | 96* | 44* | 59* | 73* | 84*
CCOC(=O)c1c(-n2c(C)cc(C=C3C(=O)NC(=S)NC3=O)c2C)sc2c1CCCC2 | . | 12 | . | -8 | -13 | . | . | . | . | .
CCN1C[C@@]2(COC)C3[C@@H](OC)[C@H]4[C@@H]1[C@@]3(C1C[C@H]3[C@H](OC(C)=O)C1[C@]4(OC(C)=O)C[C@H]3OC)[C@@H](OC)C[C@H]2OC(C)=O (stereo partly drawn) | . | 7 | . | -4 | -5 | . | . | . | . | .
